Source: ChEMBL document CHEMBL5058577, “EUbOPEN Chemogenomics Library 2 (Multiplex)” (2022)

System: U2OS
Assay: Multiplex assay against U2OS
Assay type: toxicity, cell-based
Details: human
Procedure, shortened: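 On a CQ1 microscope at 37°C and 5% CO2, live cells were imaged after compound addition. They had been stained at seeding with Hoechst33342, BioTracker Green Microtubule Cytoskeleton Dye, MitoTracker Red and Annexin V Alexa Fluor 680. CellPathfinder machine-learning gating assigned cells to Hoechst high-intensity objects or normal cells, normal cells to healthy, pyknosed or fragmented nuclei, and pyknosed cells to mitotic or apoptotic. Tubulin, mitochondrial-mass and membrane-permeability phenotypes are per cents of healthy-nucleus cells.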

[1] = 12 h, 1 µM, compound concentration 1 uM, replicate 1
[2] = 12 h, 1 µM, compound concentration 1 uM, replicate 2
[3] = 12 h, 10 µM, compound concentration 10 uM, replicate 1
[4] = 12 h, 10 µM, compound concentration 10 uM, replicate 2
[5] = 24 h, 1 µM, compound concentration 1 uM, replicate 1
[6] = 24 h, 1 µM, compound concentration 1 uM, replicate 2
[7] = 24 h, 10 µM, compound concentration 10 uM, replicate 1
[8] = 24 h, 10 µM, compound concentration 10 uM, replicate 2
[9] = 48 h, 1 µM, compound concentration 1 uM, replicate 1
[10] = 48 h, 1 µM, compound concentration 1 uM, replicate 2
[11] = 48 h, 10 µM, compound concentration 10 uM, replicate 1
[12] = 48 h, 10 µM, compound concentration 10 uM, replicate 2

## CC(C)C[C@H](CO)Nc1nc(S[C@@H](C)c2ccccc2)nc2nc(N)sc12 [AZD-8797]
[1]
  Population Apoptotic (%): 83%
  Population Fragmented Nuclei (%): 20%
  Population Healthy Nuclei (%): 65%
  Population Hoechst High Intensity Objects (%): 3%
  Population Membrane Permeable-Phenotype (%): 5%
  Population Mitochondria Different-Phenotype (%): 1%
  Population Mitotic Cells (%): 16%
  Population Normal (%): 96%
  Population Pyknosed Nuclei (%): 14%
  Population Tubulin-Different-Phenotype (%): 2%
  Total Cell Count: 177
[2]
  Population Apoptotic (%): 100%
  Population Fragmented Nuclei (%): 12%
  Population Healthy Nuclei (%): 82%
  Population Hoechst High Intensity Objects (%): 0%
  Population Mitochondria Different-Phenotype (%): 5%
  Population Mitotic Cells (%): 0%
  Population Normal (%): 100%
  Population Pyknosed Nuclei (%): 5%
  Population Tubulin-Different-Phenotype (%): 3%
  Total Cell Count: 95
[3]
  Population Apoptotic (%): 63%
  Population Fragmented Nuclei (%): 21%
  Population Healthy Nuclei (%): 56%
  Population Hoechst High Intensity Objects (%): 4%
  Population Membrane Permeable-Phenotype (%): 30%
  Population Mitochondria Different-Phenotype (%): 12%
  Population Mitotic Cells (%): 36%
  Population Normal (%): 95%
  Population Pyknosed Nuclei (%): 22%
  Population Tubulin-Different-Phenotype (%): 20%
  Total Cell Count: 222
[4]
  Population Apoptotic (%): 78%
  Population Fragmented Nuclei (%): 9%
  Population Healthy Nuclei (%): 79%
  Population Hoechst High Intensity Objects (%): 2%
  Population Membrane Permeable-Phenotype (%): 10%
  Population Mitochondria Different-Phenotype (%): 16%
  Population Mitotic Cells (%): 21%
  Population Normal (%): 97%
  Population Pyknosed Nuclei (%): 10%
  Population Tubulin-Different-Phenotype (%): 6%
  Total Cell Count: 135
[5]
  Population Apoptotic (%): 81%
  Population Fragmented Nuclei (%): 20%
  Population Healthy Nuclei (%): 68%
  Population Hoechst High Intensity Objects (%): 1%
  Population Membrane Permeable-Phenotype (%): 2%
  Population Mitochondria Different-Phenotype (%): 0%
  Population Mitotic Cells (%): 18%
  Population Normal (%): 98%
  Population Pyknosed Nuclei (%): 10%
  Population Tubulin-Different-Phenotype (%): 2%
  Total Cell Count: 219
[6]
  Population Apoptotic (%): 83%
  Population Fragmented Nuclei (%): 17%
  Population Healthy Nuclei (%): 77%
  Population Hoechst High Intensity Objects (%): 0%
  Population Membrane Permeable-Phenotype (%): 4%
  Population Mitochondria Different-Phenotype (%): 2%
  Population Mitotic Cells (%): 16%
  Population Normal (%): 100%
  Population Pyknosed Nuclei (%): 4%
  Population Tubulin-Different-Phenotype (%): 3%
  Total Cell Count: 121
[7]
  Population Apoptotic (%): 76%
  Population Fragmented Nuclei (%): 20%
  Population Healthy Nuclei (%): 58%
  Population Hoechst High Intensity Objects (%): 3%
  Population Membrane Permeable-Phenotype (%): 22%
  Population Mitochondria Different-Phenotype (%): 12%
  Population Mitotic Cells (%): 24%
  Population Normal (%): 96%
  Population Pyknosed Nuclei (%): 21%
  Population Tubulin-Different-Phenotype (%): 13%
  Total Cell Count: 245
[8]
  Population Apoptotic (%): 100%
  Population Fragmented Nuclei (%): 7%
  Population Healthy Nuclei (%): 86%
  Population Hoechst High Intensity Objects (%): 1%
  Population Membrane Permeable-Phenotype (%): 9%
  Population Mitotic Cells (%): 0%
  Population Normal (%): 98%
  Population Pyknosed Nuclei (%): 6%
  Population Tubulin-Different-Phenotype (%): 6%
  Total Cell Count: 156
[9]
  Population Apoptotic (%): 94%
  Population Fragmented Nuclei (%): 18%
  Population Healthy Nuclei (%): 69%
  Population Hoechst High Intensity Objects (%): 2%
  Population Membrane Permeable-Phenotype (%): 6%
  Population Mitochondria Different-Phenotype (%): 0%
  Population Mitotic Cells (%): 5%
  Population Normal (%): 97%
  Population Pyknosed Nuclei (%): 11%
  Population Tubulin-Different-Phenotype (%): 2%
  Total Cell Count: 352
[10]
  Population Apoptotic (%): 100%
  Population Fragmented Nuclei (%): 15%
  Population Healthy Nuclei (%): 77%
  Population Membrane Permeable-Phenotype (%): 2%
  Population Mitochondria Different-Phenotype (%): 2%
  Population Mitotic Cells (%): 0%
  Population Pyknosed Nuclei (%): 6%
  Total Cell Count: 181
[11]
  Population Apoptotic (%): 90%
  Population Fragmented Nuclei (%): 26%
  Population Healthy Nuclei (%): 54%
  Population Hoechst High Intensity Objects (%): 4%
  Population Membrane Permeable-Phenotype (%): 20%
  Population Mitochondria Different-Phenotype (%): 10%
  Population Mitotic Cells (%): 9%
  Population Normal (%): 95%
  Population Pyknosed Nuclei (%): 19%
  Population Tubulin-Different-Phenotype (%): 14%
  Total Cell Count: 296
[12]
  Population Apoptotic (%): 96%
  Population Fragmented Nuclei (%): 12%
  Population Healthy Nuclei (%): 74%
  Population Hoechst High Intensity Objects (%): 3%
  Population Membrane Permeable-Phenotype (%): 11%
  Population Mitochondria Different-Phenotype (%): 5%
  Population Mitotic Cells (%): 3%
  Population Normal (%): 96%
  Population Pyknosed Nuclei (%): 12%
  Population Tubulin-Different-Phenotype (%): 4%
  Total Cell Count: 218
